Consider eight molecules from ChEMBL document CHEMBL3085628, “Identification of CB1/CB2 ligands from Zanthoxylum bungeanum” (J Nat Prod, 2013).

In test [1] the target is T1, Cannabinoid receptor 2 (Homo sapiens, UniProt P34972). The test can be described thus: Agonist activity at CB2 receptor (unknown origin) at 10 uM after 90 to 180 mins by beta-arrestin assay relative to control.
Test [2] addresses T2, Follicle-stimulating hormone receptor (Homo sapiens) (UniProt P23945).
T2 sequence (whole entry): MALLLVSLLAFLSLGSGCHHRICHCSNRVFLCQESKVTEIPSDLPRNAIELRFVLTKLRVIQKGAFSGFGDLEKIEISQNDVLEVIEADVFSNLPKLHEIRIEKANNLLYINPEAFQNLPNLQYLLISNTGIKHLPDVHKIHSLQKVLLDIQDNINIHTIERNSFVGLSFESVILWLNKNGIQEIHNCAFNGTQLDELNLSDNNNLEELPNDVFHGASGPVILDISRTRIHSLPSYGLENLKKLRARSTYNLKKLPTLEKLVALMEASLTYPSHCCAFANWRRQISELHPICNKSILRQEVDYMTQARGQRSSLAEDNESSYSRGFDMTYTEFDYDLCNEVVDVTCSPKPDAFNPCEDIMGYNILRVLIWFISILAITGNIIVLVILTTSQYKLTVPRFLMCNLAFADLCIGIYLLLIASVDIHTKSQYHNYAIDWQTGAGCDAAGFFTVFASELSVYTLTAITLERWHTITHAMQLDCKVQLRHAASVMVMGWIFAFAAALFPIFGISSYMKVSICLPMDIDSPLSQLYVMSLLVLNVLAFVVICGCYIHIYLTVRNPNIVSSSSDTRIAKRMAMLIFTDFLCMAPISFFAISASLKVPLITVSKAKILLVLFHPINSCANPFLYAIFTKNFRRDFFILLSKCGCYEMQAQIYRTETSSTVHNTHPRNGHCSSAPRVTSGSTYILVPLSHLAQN
As to the kind of experiment: Antagonist activity at FSHR (unknown origin) at 10 uM after 3 to 5 hrs by beta-arrestin assay relative to control.

Test [3] concerns the target T3, Cannabinoid receptor 1 (Homo sapiens, UniProt P21554). As to the kind of experiment: Antagonist activity at CB1 receptor (unknown origin) at 10 uM after 3 to 5 hrs by beta-arrestin assay relative to control.
Test [4] deals with T4, Prolactin-releasing peptide receptor (Homo sapiens) (UniProt P49683).
T4 sequence (whole entry): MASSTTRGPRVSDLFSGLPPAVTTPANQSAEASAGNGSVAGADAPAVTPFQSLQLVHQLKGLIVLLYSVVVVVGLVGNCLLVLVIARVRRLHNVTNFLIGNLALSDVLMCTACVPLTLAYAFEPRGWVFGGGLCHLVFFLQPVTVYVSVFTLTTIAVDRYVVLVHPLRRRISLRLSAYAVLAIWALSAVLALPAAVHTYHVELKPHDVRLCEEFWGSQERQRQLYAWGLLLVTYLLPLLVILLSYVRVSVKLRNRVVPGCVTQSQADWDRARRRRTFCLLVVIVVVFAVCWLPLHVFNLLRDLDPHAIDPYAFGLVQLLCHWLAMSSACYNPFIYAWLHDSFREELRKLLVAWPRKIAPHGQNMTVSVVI
The test can be described thus: Antagonist activity at PRLHR (unknown origin) at 10 uM after 3 to 5 hrs by beta-arrestin assay relative to control.

Test [5] concerns the target T1, Cannabinoid receptor 2. As to the kind of experiment: Antagonist activity at CB2 receptor (unknown origin) at 10 uM after 3 to 5 hrs by beta-arrestin assay relative to control.
Test [6] has as its target Prostaglandin E2 receptor EP2 subtype (Homo sapiens) (UniProt P43116). As to the kind of experiment: Agonist activity at PTGER2 (unknown origin) at 10 uM after 90 to 180 mins by beta-arrestin assay relative to control.
The target in test [7] is T5, Relaxin-3 receptor 1 (Homo sapiens) (UniProt Q9NSD7).
T5 sequence (whole entry): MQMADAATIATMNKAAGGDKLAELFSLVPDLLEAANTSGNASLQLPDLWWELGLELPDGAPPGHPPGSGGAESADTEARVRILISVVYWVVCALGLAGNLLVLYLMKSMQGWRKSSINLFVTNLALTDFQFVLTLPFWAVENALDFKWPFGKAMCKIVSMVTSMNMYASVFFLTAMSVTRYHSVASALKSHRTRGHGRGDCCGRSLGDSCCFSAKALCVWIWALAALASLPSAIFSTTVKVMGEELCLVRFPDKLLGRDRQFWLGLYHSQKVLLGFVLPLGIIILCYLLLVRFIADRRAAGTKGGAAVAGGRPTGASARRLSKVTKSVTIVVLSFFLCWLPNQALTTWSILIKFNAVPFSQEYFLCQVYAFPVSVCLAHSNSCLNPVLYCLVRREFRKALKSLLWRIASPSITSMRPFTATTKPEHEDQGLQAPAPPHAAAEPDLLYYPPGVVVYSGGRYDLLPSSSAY
The test can be described thus: Agonist activity at RXFP3 (unknown origin) at 10 uM after 90 to 180 mins by beta-arrestin assay relative to control.

The target of test [8] is Histamine H4 receptor (Homo sapiens) (UniProt Q9H3N8). The test can be described thus: Agonist activity at HRH4 (unknown origin) at 10 uM after 90 to 180 mins by beta-arrestin assay relative to control.
In test [9] the target is T6, G-protein coupled receptor 151 (Homo sapiens) (UniProt Q8TDV0).
T6 sequence (whole entry): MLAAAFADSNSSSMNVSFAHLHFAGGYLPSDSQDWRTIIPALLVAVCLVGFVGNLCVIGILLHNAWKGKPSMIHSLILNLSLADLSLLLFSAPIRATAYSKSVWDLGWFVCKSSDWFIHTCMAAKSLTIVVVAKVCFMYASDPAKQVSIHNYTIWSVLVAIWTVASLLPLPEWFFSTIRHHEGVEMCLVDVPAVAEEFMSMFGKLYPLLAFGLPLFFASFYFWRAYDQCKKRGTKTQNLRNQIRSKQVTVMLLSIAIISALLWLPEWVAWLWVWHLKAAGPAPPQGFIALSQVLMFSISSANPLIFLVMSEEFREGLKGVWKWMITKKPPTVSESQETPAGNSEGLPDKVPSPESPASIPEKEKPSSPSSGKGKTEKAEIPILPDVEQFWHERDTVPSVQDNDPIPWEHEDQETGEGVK
As to the kind of experiment: Agonist activity at GPR151 (unknown origin) expressed in CHO-K1 cells at 10 uM after 90 to 180 mins by beta-arrestin assay relative to control. Type of test: cell-based.

In test [10] the target is T7, Probable G-protein coupled receptor 132 (Homo sapiens) (UniProt Q9UNW8).
T7 sequence (whole entry): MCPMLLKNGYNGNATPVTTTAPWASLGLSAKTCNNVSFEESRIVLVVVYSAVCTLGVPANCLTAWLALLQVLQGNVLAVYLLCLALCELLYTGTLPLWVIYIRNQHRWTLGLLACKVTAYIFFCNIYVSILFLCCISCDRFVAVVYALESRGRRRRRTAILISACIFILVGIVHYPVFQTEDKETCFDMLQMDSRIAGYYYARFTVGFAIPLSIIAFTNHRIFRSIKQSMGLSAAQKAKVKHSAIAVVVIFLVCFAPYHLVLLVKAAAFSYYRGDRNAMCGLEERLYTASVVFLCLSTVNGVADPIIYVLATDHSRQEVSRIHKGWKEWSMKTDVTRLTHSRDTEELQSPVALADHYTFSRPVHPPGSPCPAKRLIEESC
The test can be described thus: Agonist activity at GPR132 (unknown origin) expressed in CHO-K1 cells at 10 uM after 90 to 180 mins by beta-arrestin assay relative to control. Type of test: cell-based.

Test [11] addresses G-protein coupled receptor 55 (Homo sapiens) (UniProt Q9Y2T6). As to the kind of experiment: Agonist activity at GPR55 (unknown origin) expressed in CHO-K1 cells at 10 uM after 90 to 180 mins by beta-arrestin assay relative to control. Type of test: cell-based.
For test [12], the target named is T2, Follicle-stimulating hormone receptor (Homo sapiens). The test can be described thus: Agonist activity at FSHR (unknown origin) at 10 uM after 90 to 180 mins by beta-arrestin assay relative to control.
For test [13], the target named is T4, Prolactin-releasing peptide receptor (Homo sapiens). The test can be described thus: Agonist activity at PRLHR (unknown origin) at 10 uM after 90 to 180 mins by beta-arrestin assay relative to control.
Test [14] deals with T3, Cannabinoid receptor 1. As to the kind of experiment: Agonist activity at CB1 receptor (unknown origin) at 10 uM after 90 to 180 mins by beta-arrestin assay relative to control.
Test [15] addresses T1, Cannabinoid receptor 2. The test can be described thus: Agonist activity at CB2 receptor (unknown origin) after 90 to 180 mins by beta-arrestin assay.
Test [16] is filed under the species Homo sapiens. As to the kind of experiment: Selectivity ratio of IC50 for human CB1 receptor to IC50 for human CB2 receptor.
The target in test [17] is T1, Cannabinoid receptor 2. As to the kind of experiment: Inhibition of human CB2 receptor internalization expressed in CHO cells assessed as inhibition of [3H]-CP55940 uptake preincubated for 1 hr followed by radioligand addition measured after 1 hr by liquid scintillation counting analysis relative to control. Type of test: cell-based. Details: concentration or dose not given beside the values. The settings on record: concentration not given here. A digest of the protocol:
(§1)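 CHO cells stably expressing human CB1 or CB2 grown 24 h at 2.0 × 10^5 cells/mL in DMEM/F12 with 10% FBS. They were preincubated 1 h with serial dilutions (top 5.0 μM for CB1, 10 μM for CB2; DMSO <0.1% final), then given 1 h 10 nM [3H]-Win 55,212-2 (CB1) or 2 nM [3H]-CP 55,940 (CB2). Cells were washed, NaOH-lysed and scintillation-counted. Uptake normalized to no-compound wells; sigmoid fit; mean ± SE, n = 6.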

Test [18] addresses T1, Cannabinoid receptor 2. As to the kind of experiment: Displacement of [3H]-CP55940 from human CB2 receptor expressed in CHO cells preincubated for 1 hr followed by radioligand addition measured after 1 hr by liquid scintillation counting analysis. Type of test: cell-based. A digest of the protocol: as §1
The target in test [19] is T3, Cannabinoid receptor 1. The test can be described thus: Inhibition of human CB1 receptor internalization expressed in CHO cells assessed as inhibition of [3H]-Win55212-2 uptake preincubated for 1 hr followed by radioligand addition measured after 1 hr by liquid scintillation counting analysis relative to control. Type of test: cell-based. On the set-up: concentration or dose not given beside the values. The settings on record: concentration not given here. A digest of the protocol:
as §1

In test [20] the target is T3, Cannabinoid receptor 1. As to the kind of experiment: Displacement of [3H]-Win55212-2 from human CB1 receptor expressed in CHO cells preincubated for 1 hr followed by radioligand addition measured after 1 hr by liquid scintillation counting analysis. Type of test: cell-based. The procedure, abridged: as §1

T1 sequence (P34972 whole entry): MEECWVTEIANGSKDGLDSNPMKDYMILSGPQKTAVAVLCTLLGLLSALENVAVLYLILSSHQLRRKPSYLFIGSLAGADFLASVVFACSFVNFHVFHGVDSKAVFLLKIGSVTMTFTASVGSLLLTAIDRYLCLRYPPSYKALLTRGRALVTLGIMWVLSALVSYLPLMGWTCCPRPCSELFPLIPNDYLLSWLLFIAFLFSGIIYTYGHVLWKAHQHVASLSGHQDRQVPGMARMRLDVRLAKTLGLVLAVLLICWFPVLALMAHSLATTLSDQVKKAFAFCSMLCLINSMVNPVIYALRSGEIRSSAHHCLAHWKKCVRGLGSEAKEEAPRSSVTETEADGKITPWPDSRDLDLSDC
T3 sequence (P21554 whole entry): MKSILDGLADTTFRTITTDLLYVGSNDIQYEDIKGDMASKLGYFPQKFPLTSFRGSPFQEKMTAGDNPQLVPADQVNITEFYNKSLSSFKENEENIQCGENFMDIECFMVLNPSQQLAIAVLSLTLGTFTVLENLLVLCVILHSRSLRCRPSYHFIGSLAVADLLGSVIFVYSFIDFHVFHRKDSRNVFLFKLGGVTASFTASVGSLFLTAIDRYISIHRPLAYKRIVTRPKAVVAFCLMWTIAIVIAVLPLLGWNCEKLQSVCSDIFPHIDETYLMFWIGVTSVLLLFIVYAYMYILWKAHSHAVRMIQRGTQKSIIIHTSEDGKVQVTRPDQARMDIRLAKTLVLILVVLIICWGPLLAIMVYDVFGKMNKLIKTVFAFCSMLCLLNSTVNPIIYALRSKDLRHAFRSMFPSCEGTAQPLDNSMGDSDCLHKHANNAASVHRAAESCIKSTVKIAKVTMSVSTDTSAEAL
Histamine H4 receptor (Homo sapiens), sequence (Q9H3N8 whole entry): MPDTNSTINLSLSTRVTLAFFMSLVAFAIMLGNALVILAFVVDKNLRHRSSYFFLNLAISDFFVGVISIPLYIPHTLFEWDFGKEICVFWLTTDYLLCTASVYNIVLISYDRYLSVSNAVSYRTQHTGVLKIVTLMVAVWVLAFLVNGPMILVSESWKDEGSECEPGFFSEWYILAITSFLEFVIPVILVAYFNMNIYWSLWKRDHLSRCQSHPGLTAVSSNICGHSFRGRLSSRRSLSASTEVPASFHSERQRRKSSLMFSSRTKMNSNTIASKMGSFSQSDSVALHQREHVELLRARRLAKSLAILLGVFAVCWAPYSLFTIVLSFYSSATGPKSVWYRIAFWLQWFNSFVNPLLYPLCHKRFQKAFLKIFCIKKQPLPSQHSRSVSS
G-protein coupled receptor 55 (Homo sapiens), sequence (Q9Y2T6 whole entry): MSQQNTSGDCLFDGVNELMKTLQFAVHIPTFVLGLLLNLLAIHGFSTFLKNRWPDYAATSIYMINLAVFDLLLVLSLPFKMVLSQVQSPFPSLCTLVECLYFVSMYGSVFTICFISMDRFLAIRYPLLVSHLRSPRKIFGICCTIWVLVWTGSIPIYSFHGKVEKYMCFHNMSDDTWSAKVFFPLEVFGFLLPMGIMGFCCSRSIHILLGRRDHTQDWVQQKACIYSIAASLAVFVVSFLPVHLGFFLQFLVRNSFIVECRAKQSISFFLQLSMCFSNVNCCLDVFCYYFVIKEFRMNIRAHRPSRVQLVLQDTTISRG
Prostaglandin E2 receptor EP2 subtype (Homo sapiens), sequence (P43116 whole entry): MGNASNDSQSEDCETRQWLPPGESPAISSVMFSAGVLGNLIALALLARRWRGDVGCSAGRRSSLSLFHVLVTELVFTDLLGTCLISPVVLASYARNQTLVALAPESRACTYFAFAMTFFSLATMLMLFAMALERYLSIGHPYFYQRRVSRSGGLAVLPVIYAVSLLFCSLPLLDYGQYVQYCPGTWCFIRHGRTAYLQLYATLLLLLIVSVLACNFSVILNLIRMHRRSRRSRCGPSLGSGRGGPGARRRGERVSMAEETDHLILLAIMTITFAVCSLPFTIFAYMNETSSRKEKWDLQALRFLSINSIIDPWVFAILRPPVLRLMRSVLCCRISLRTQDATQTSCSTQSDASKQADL

As for `C/C=C/C=C/C=C/CC/C=C/C=C/C(=O)NCC(C)C`, the % activity in test [1] turned out to be 64%. For the same molecule, the inhibition in test [2] turned out to be 68%; in test [3], 72%; in test [4] it was 52%; in test [5], 15%; in test [17], 57%; in test [19] it was 37%. The Activity in test [6] was 7%; in test [7] it was 18%; in test [8], 18%; in test [9], 76%; in test [10], 61%; in test [11], 67%. Besides, the Activity in test [12], in test [13] and in [14] was 5% throughout. In [15], this molecule came in with an EC50 of 0.0417 µM. Besides, the Ratio IC50 in test [16] was determined as 0.15. Moreover, the IC50 in [18] is 0.664 µM; in [20], 0.1 µM.

As for `C/C=C/C=C/C=C\CC/C=C/C(=O)NCC(C)(O)CO` (centres undefined), the Ratio IC50 in test [16] came out at 0.24. The figures for the inhibition in [17] and in test [19] were 65% and 76%, respectively. In addition, the figures for the IC50 in test [18] and in test [20] were 0.168 µM and 0.041 µM, respectively.

`C/C=C/C=C/C=C/CC/C=C/C(=O)NCC(C)(C)O`: the IC50 in [18] was determined as 0.131 µM; in test [20], 0.009 µM.

On to `CC/C=C/C/C=C\CC/C=C/C=C/C(=O)NCC(C)(C)O`, for which, in test [16], the Ratio IC50 came out at 0.26. Further, the results for the inhibition in [17] and in test [19] were 62% and 45%, respectively. In addition, the values for the IC50 in [18] and in test [20] were 9.1 µM and 2.4 µM, respectively.

On to `C/C=C/C=C/C=C/CC/C=C/C=C/C(=O)NCC(C)(C)O`, for which, in test [16], the Ratio IC50 was found to be 6.2. Further, the inhibition is 34% in test [17] and 39% in [19]. Also, the figures for the IC50 in [18] and in [20] were 0.224 µM and 1.39 µM, respectively.

Regarding `CCCCCCCCC/C=C/C=C/C(=O)NCC(C)(C)O` [TETRAHYDROBUNGEANOOL], in test [16], the Ratio IC50 was 2560. The inhibition in test [17] was determined as 73%; in [19] it was 30%. The IC50 in test [18] is 0.002 µM; in test [20], 4.6 µM.

Take `C/C=C/C=C/C=C\CC/C=C/C=C/C(=O)NCC(C)(C)O`: the Ratio IC50 in [16] stood at 0.9. Besides, the inhibition amounted to 65% in test [17] and 31% in test [19]. The concentration for half-maximal inhibition (IC50) in [18] stood at 0.197 µM; in [20] it was 0.184 µM.

Regarding `C/C=C/C=C/C=C\CC/C=C/C(=O)NCC(C)(C)O`, the IC50 was found to be 0.059 µM in test [18] and 7.4 µM in test [20].
